Measurements taken from ChEMBL document CHEMBL1122020, “Synthesis and enzymic activity of various substituted pyrazolo[1,5-a]-1,3,5-triazines as adenosine cyclic 3',5'-phosphate phosphodiesterase inhibitors” (J Med Chem, 1982).

How the values were obtained:
[1] = target: T1, Phosphodiesterase 4 (Homo sapiens) (UniProt P27815+Q08499+Q07343+Q08493); assay: Inhibitory activity towards cAMP phosphodiesterase isolated from bovine heart.; type: protein assay; set-up: unit not given here; conditions: Bos taurus; target entry is the homologue from another species
Summary of the method: (§1)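 PDE prepared as previously described. Each 0.5 mL reaction held 25 µmol Tris-HCl (pH 7.5), 5 µmol MgCl2, 10-75 µg enzyme protein, 350 pmol [8-3H]cAMP (850 cpm/pmol), and at least seven inhibitor concentrations (0.5 µM to 5 mM). 5'-AMP formed was measured at three or more time points (3-12 min) to confirm linear rates. I50 was read graphically from % inhibition versus log inhibitor concentration.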

[2] = target: T1, Phosphodiesterase 4 (Homo sapiens); assay: Inhibitory activity towards cAMP phosphodiesterase isolated from rabbit lung.; type: protein assay; set-up: unit not given here; conditions: Oryctolagus cuniculus; target entry is the homologue from another species; summary of the method: as §1
[3] = target: T1, Phosphodiesterase 4 (Homo sapiens); assay: (§2) Inhibition of bovine brain cAMP Phosphodiesterase; conditions: Bos taurus; target entry is the homologue from another species; summary of the method: as §1
[4] = target: T1, Phosphodiesterase 4 (Homo sapiens); assay: Inhibitory activity towards cAMP Phosphodiesterase isolated from rabbit heart; type: protein assay; set-up: reference not given here; conditions: Oryctolagus cuniculus; target entry is the homologue from another species
Bos taurus [5] = species: Bos taurus
Bos taurus [6] = species: Bos taurus; remark: listed apart in the source
Bos taurus [7] = species: Bos taurus; assay: as §2; set-up: unit not given here; summary of the method: as §1
[8] = Inhibition of bovine heart cAMP Phosphodiesterase; set-up: species or system Bos taurus
Summary of the method: as §1, with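 “Enzymes” for “PDE”, “described (beef heart, 14 units/mg; rabbit lung, 70 units/mg). The” for “described. Each”, “pH 7.5,” for “(pH 7.5),”, “5'-AMP” for “5'-AMP formed”, “vs” for “versus”, “log” for “log inhibitor”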

[9] = Inhibition of rabbit lung cAMP Phosphodiesterase; set-up: species or system Oryctolagus cuniculus; conditions: read-out: I50
Summary of the method: as §1, with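 “Enzymes” for “PDE”, “described (beef heart, 14 units/mg; rabbit lung, 70 units/mg). The” for “described. Each”, “pH 7.5,” for “(pH 7.5),”, “5'-AMP” for “5'-AMP formed”, “vs” for “versus”, “log” for “log inhibitor”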

| Activity [1] | Activity [2] | Activity [4] | SMILES | also measured |
| --- | --- | --- | --- | --- |
| 2.5 | 13.5 | – | CCCCNc1ncnc2cc(-c3ccccc3)nn12 | – |
| 5 | – | – | CCc1nc(C)nc2c(-c3cccc(C)c3)cnn12 | – |
| – | 40 | 8 | CCNc1nc(SC)nc2c(Br)cnn12 | Activity [3]: 17 |
| – | 26 | 6.2 | CCN(CC)c1nc(SC)nc2c(Br)cnn12 | – |
| 40 | 185 | – | CCN(CC)c1ncnc2c(Br)c(-c3ccccc3)nn12 | – |
| 0.4 | 1.5 | – | Cc1cccc(-c2cnn3cnc(C)nc23)c1 | – |
| – | 0.6 | 0.5 | COc1nc(SC)nc2ccnn12 | – |
| 2 | 14 | – | Cc1cccc(-c2cnn3c(C)nc(C)nc23)c1 | – |
| 1.2 | 0.7 | – | CCOC(=O)c1cnn2c(CC)nc(C)nc12 | – |
| – | – | – | Nc1ncnc2c1ncn2[C@@H]1O[C@@H]2COP(=O)(O)O[C@H]2[C@H]1O | Km (Bos taurus [5]): 1.3 µM; Km (Oryctolagus cuniculus): 0.56 µM; Km (Bos taurus [6]): 0.63 µM |
| 10 | 27 | – | CCc1nc(C)nc2c(-c3ccccc3)cnn12 | Activity (Bos taurus [7]): 39 |
| – | 13 | 2.6 | CCSc1nc(SC)nc2c(Br)cnn12 | – |
| 3 | 25 | – | Cc1nc(C)n2ncc(-c3ccccc3)c2n1 | Activity (Bos taurus [7]): 40 |
| – | 19 | 12.2 | CCN(CC)c1nc(SC)nc2ccnn12 | Activity [3]: 12 |
| 4 | 21 | – | CCc1nc(C)nc2cc(-c3ccccc3)nn12 | – |
| 0.5 | 1.9 | – | Cc1nc(O)n2nc(-c3ccccc3)cc2n1 | Activity (Bos taurus [7]): 4.7 |
| – | 9 | 3.2 | COc1nc(SC)nc2c(Br)cnn12 | – |
| 0.9 | 1.8 | – | Cc1ncn2nc(-c3ccccc3)c(Br)c2n1 | – |
| 1.7 | 1.2 | – | CCc1nc(C)nc2c(C#N)cnn12 | – |
| 2 | 8 | – | CCCc1nc(C)nc2c(Br)c(-c3ccccc3)nn12 | – |
| 0.7 | 1.1 | – | CCc1nc(C)nc2ccnn12 | – |
| 7 | 20 | – | CCc1nc(CC)n2nc(-c3ccccc3)cc2n1 | Activity (Bos taurus [7]): 12 |
| 0.9 | 1 | – | Cc1nc(C)n2nccc2n1 | – |
| 0.8 | 1.8 | – | CCc1nc(C)nc2c(Cl)cnn12 | – |
| 57 | 143 | – | CCN(CC)c1ncnc2cc(-c3ccccc3)nn12 | Activity (Bos taurus [7]): 146 |
| 3 | 40 | – | Cc1nc(C)n2nc(-c3ccccc3)c(Br)c2n1 | – |

| Activity [1] | Activity [2] | Activity [4] | SMILES | also measured |
| --- | --- | --- | --- | --- |
| 1.7 | 11 | – | CCCCNc1nc(C)nc2cc(-c3ccccc3)nn12 | – |
| – | 160 | 12.5 | CCCCNc1nc(SC)nc2c(Br)cnn12 | Activity [3]: 18 |
| 2 | 9 | – | CCc1nc(CC)n2nc(-c3ccccc3)c(Br)c2n1 | – |
| 3.5 | 22 | – | Cc1nc(C)n2nc(-c3ccccc3)cc2n1 | Activity (Bos taurus [7]): 19 |
| – | 5 | 1.5 | CSc1nc(SC)n2ncc(Br)c2n1 | – |
| 0.5 | 2.4 | – | CCc1nc(C)n2nccc2n1 | – |
| – | 1.6 | 0 | CSc1nc(C)n2nccc2n1 | – |
| – | 12 | 5.8 | CCCNc1nc(SC)nc2ccnn12 | – |
| 2.7 | 12 | – | CCc1nc(C)n2nc(-c3ccccc3)cc2n1 | – |
| – | 11 | 7.3 | CSc1ncnc2cc(-c3ccccc3)nn12 | – |
| – | 2.7 | 0.7 | CCCOc1nc(SC)nc2c(Br)cnn12 | – |
| – | – | – | Cn1c(=O)c2nc[nH]c2n(C)c1=O [THEOPHYLLINE] | Ki [8]: 77 µM; IC50 ([8]; read-out: I50): 90 µM; IC50 [9]: 210 µM |
| 0.5 | 14 | – | CCc1ncn2nc(-c3ccccc3)cc2n1 | Activity (Bos taurus [7]): 97 |
| – | 1 | 0.68 | CSc1nc(S)n2ncc(Br)c2n1 | – |
| 3 | 25 | – | Cc1ncn2nc(-c3ccccc3)cc2n1 | Activity (Bos taurus [7]): 49 |
| 7 | 14 | – | CCc1nc(C)nc2c(Br)c(-c3ccccc3)nn12 | – |
| 8 | 14 | – | CCc1nc(CC)n2nc(-c3ccc(OC)cc3)cc2n1 | – |
| 3 | 16 | – | CCc1nc(C)nc2cc(-c3ccc(OC)cc3)nn12 | – |
| 1 | 2.5 | – | CCc1nc(C)nc2c(Br)cnn12 | – |
| 16 | 15 | – | CCc1nc(CC)n2nc(-c3ccccc3C)cc2n1 | Activity (Bos taurus [7]): 42 |
| 11 | 29 | – | c1ccc(-c2cc3ncnc(N4CCCCC4)n3n2)cc1 | – |
| – | 10 | – | Cc1nc(-c2ccccc2)n2nc(-c3ccccc3)cc2n1 | – |
| 3.8 | 26 | – | CCCNc1ncnc2cc(-c3ccccc3)nn12 | – |
| – | 8 | 3.2 | CCSc1nc(SC)nc2ccnn12 | – |
| – | 1.5 | 4 | CSc1nc(OC(C)C)n2ncc(Br)c2n1 | – |
| 11 | 10 | – | CCCc1nc(C)nc2cc(-c3ccccc3)nn12 | – |

| SMILES | Activity [1] | Activity [2] | Activity [4] | also measured |
| --- | --- | --- | --- | --- |
| CCCNc1nc(SC)nc2c(Br)cnn12 | – | 67 | 6.9 | – |
